Measured values as given in ChEMBL document CHEMBL2010648, “Discovery of novel anti-inflammatory drug-like compounds by aligning in silico and in vivo screening: the nitroindazolinone chemotype” (Eur J Med Chem, 2011).

How the values were obtained:
[1] = organism: Danio rerio; assay: Antiinflammatory activity in transgenic zebrafish larvae harboring Fli-1 gene assessed as LPS-stimulated leukocyte migration to injury zone of tail transected larvae at 1 uM after 20 to 22 hrs by microscopy; type: functional
Method in brief: (§1)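 Transgenic fli-1:EGFP zebrafish were reared in E3 at 28 °C, with PTU added at 20 hpf. Compounds were dissolved in DMSO and diluted in Danieau's, with final DMSO ≤1%. Ten 4-dpf larvae per group were pretreated for 1 h, anaesthetised with tricaine and tail-transected. They were then incubated with compound plus LPS for 20–22 h, fixed in 4% PFA and stained with Leucognost. Leukocyte migration to the tail tip was scored microscopically as relative leukocyte migration. Run in triplicate.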

[2] = organism: Danio rerio; assay: Antiinflammatory activity in transgenic zebrafish larvae harboring Fli-1 gene assessed as LPS-stimulated leukocyte migration to injury zone of tail transected larvae at 10 uM after 20 to 22 hrs by microscopy; type: functional; method in brief: as §1
[3] = organism: Danio rerio; assay: Antiinflammatory activity in transgenic zebrafish larvae harboring Fli-1 gene assessed as LPS-stimulated leukocyte migration to injury zone of tail transected larvae at 3 uM after 20 to 22 hrs by microscopy; type: functional; method in brief: as §1
[4] = organism: Danio rerio; assay: Toxicity in transgenic zebrafish larvae harboring Fli-1 gene assessed as maximum tolerated dosage after 24 hrs; type: organism-based; conditions: in vivo
Method in brief: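 Fertilized eggs of the fli-1:EGFP line reared in E3 embryo medium at 28 °C, with PTU added at 20 hpf to block pigmentation. Compounds were dissolved in DMSO and diluted in Danieau's 0.3X, final DMSO ≤1%. Larvae at 4 dpf, 5 per well, were exposed for 24 h to 10, 30 and 100 (highest) concentrations and checked by light microscopy at 5 dpf. MTC is the highest concentration giving no death or toxicity signs.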

[5] = organism: Danio rerio; assay: Antiinflammatory activity in transgenic zebrafish larvae harboring Fli-1 gene assessed as LPS-stimulated leukocyte migration to injury zone of tail transected larvae at 30 uM after 20 to 22 hrs by microscopy; type: functional; method in brief: as §1
[6] = organism: Mus musculus; assay: Inhibition of MPO activity in TPA-induced Swiss mouse ear tissue homogenates after 3 mins relative to control; type: functional, organism-based; design: concentration or dose not given beside the values
Method in brief: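 Ear tissue was homogenised at 0 °C in 80 mM phosphate buffer with 0.5% HTAB, then centrifuged at 10300g for 20 min at 4 °C. Supernatant, in triplicate, was mixed with phosphate buffer (pH 5.4) and H2O2. The reaction was started with TMB in 8% DMF, run 3 min at 37 °C and stopped with NaOAc/HOAc pH 3.0. A630 was read, and inhibition % was calculated versus the vehicle group.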

[7] = organism: Danio rerio; assay: Antiinflammatory activity in transgenic zebrafish larvae harboring Fli-1 gene assessed as LPS-stimulated leukocyte migration to injury zone of tail transected larvae at 100 uM after 20 to 22 hrs by microscopy; type: functional; method in brief: as §1
[8] = test system: Mus musculus; assay: Antiinflammatory activity against TPA-induced ear edema in Swiss mouse assessed as inhibition of increase in ear weight at 0.5 mg/ear administered topically measured after 4 hrs relative to control; type: functional
Method in brief: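 Female Swiss mice (25–30 g, groups of six) received TPA in acetone topically on the right ear, with the left ear as control. Compound in acetone was applied at the same time. After 4 h, 6 mm punches from both ears were weighed. Oedema was taken as the weight difference between ears, and inhibition % was calculated versus the vehicle group. Mean ± SEM, Dunnett's test.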

[9] = organism: Danio rerio; assay: Antiinflammatory activity in transgenic zebrafish larvae harboring Fli-1 gene assessed as LPS-stimulated leukocyte migration to injury zone of tail transected larvae at 0.3 uM after 20 to 22 hrs by microscopy; type: functional; method in brief: as §1
[10] = test system: J774; assay: Cytotoxicity against mouse J774 cells at 128 uM after 24 hrs by MTT assay; type: functional
Method in brief: (§2)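 J774 macrophages in RPMI-1640 with 20% heat-inactivated FCS were seeded at 70,000 cells/well and allowed to attach for 24 h at 37 °C. They were exposed to compounds for 24 h (final DMSO ≤0.2%), then given MTT 0.4 mg/mL for 60 min; formazan was dissolved in DMSO and read at OD595. %Cytotoxicity was calculated against growth controls, corrected for compound-in-medium blanks. Each concentration was tested three times, in duplicate assays.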

[11] = test system: J774; assay: Cytotoxicity against mouse J774 cells at 64 uM after 24 hrs by MTT assay; type: functional; method in brief: as §2
[12] = test system: J774; assay: Cytotoxicity against mouse J774 cells at 256 uM after 24 hrs by MTT assay; type: functional; method in brief: as §2
[13] = test system: J774; assay: Cytotoxicity against mouse J774 cells at 100 ug/mL after 24 hrs by MTT assay; type: functional; method in brief: as §2
[14] = test system: J774; assay: Cytotoxicity against mouse J774 cells at 1 ug/mL after 24 hrs by MTT assay; type: functional; method in brief: as §2
[15] = test system: J774; assay: Cytotoxicity against mouse J774 cells at 10 ug/mL after 24 hrs by MTT assay; type: functional; method in brief: as §2
[16] = organism: Danio rerio; assay: Toxicity to transgenic zebrafish larvae harboring Fli-1 gene at 100 uM after 24 hrs; conditions: in vivo

| SMILES | Ratio [1] | Ratio [2] | Ratio [3] | MTD [4] [µM] | Ratio [5] | other results |
| --- | --- | --- | --- | --- | --- | --- |
| O=[N+]([O-])c1ccc2c(c1)c(OCc1ccccc1)nn2Cc1ccccc1 | 0.94 | 0.73 | 0.75 | 10 | – | – |
| COc1ccc2c(c1)c(CC(=O)O)c(C)n2C(=O)c1ccc(Cl)cc1 [INDOMETHACIN] | 0.54 | 0.48 | 0.5 | > 100 | 0.38 | inhibition [6]: 61%; Ratio [7]: 0.28; inhibition (INH) [8]: 97%; Ratio [9]: 0.57 |
| CCCn1c2ccc([N+](=O)[O-])cc2c(=O)n1Cc1ccccc1 | – | 0.86 | 0.89 | 30 | 0.16 | – |
| O=C1Nc2cc([N+](=O)[O-])ccc2N2Cc3ccccc3CC12 (stereo not given) | 0.75 | 0.77 | 0.71 | 10 | – | – |
| O=c1c2cc([N+](=O)[O-])ccc2n2n1Cc1ccccc1C2 | 0.56 | 0.29 | 0.54 | 10 | – | – |
| O=c1[nH]n(Cc2ccccc2OCc2ccccc2)c2ccc([N+](=O)[O-])cc12 | 0.94 | 0.84 | 0.76 | 10 | – | – |
| CCCCCn1c2ccc([N+](=O)[O-])cc2c(=O)n1Cc1ccccc1 | 0.68 | 0.27 | 0.67 | 10 | – | Activity [10]: 71.75%; inhibition [6]: 46%; inhibition (INH) [8]: 92%; Activity [11]: 54.14%; Activity [12]: 80.99% |
| Cn1c2ccc([N+](=O)[O-])cc2c(=O)n1Cc1ccccc1 | – | 0.63 | 0.67 | 30 | 0.27 | inhibition [6]: 67%; Activity [13]: 57.5%; Activity [14]: 11.5%; Activity [15]: 21%; inhibition (INH) [8]: 104% |
| O=c1[nH]n(Cc2ccccc2-c2ccccc2Cn2[nH]c(=O)c3cc([N+](=O)[O-])ccc32)c2ccc([N+](=O)[O-])cc12 | 0.72 | 0.85 | 0.92 | 10 | – | – |
| O=C(Cc1cc([N+](=O)[O-])ccc1F)NN1Cc2ccccc2C1 | – | 0.89 | – | > 100 | 0.87 | Ratio [7]: 0.5 |
| O=[N+]([O-])c1ccc2[nH]nc(OCc3ccccc3Cl)c2c1 | 0.62 | 0.41 | 0.65 | 10 | – | inhibition [6]: 63%; Activity [13]: 96.4%; Activity [14]: 4.4%; Activity [15]: 9.4%; inhibition (INH) [8]: 91% |
| O=c1[nH]n(Cc2ccccc2CCl)c2ccc([N+](=O)[O-])cc12 | 0.83 | 0.33 | 0.78 | 10 | – | – |
| O=c1[nH]n(Cc2ccccc2O)c2ccc([N+](=O)[O-])cc12 | – | 0.86 | – | > 100 | 0.61 | Ratio [7]: 0.27 |
| O=C1C2=Cc3ccccc3CCN2c2ccccc21 | 0.4 | – | 0.24 | 3 | – | Activity [16]: Toxic; inhibition [6]: 56%; Activity [13]: 73.1%; Activity [14]: 3.4%; Activity [15]: 9.4%; inhibition (INH) [8]: 73%; Ratio [9]: 0.64 |
| O=c1c2cc([N+](=O)[O-])ccc2[nH]n1Cc1ccccc1 | – | 0.81 | – | > 100 | 0.65 | Ratio [7]: 0.39 |
| O=c1c2cccnc2n2n1Cc1ccccc1C2 | – | 0.8 | 0.89 | 30 | 0.52 | – |
| O=c1[nH]n(Cc2ccccc2)c2ccc([N+](=O)[O-])cc12 | 0.88 | 0.46 | 0.67 | 10 | – | – |

| SMILES | Ratio [1] | Ratio [2] | Ratio [3] | MTD [4] [µM] | Ratio [5] | other results |
| --- | --- | --- | --- | --- | --- | --- |
| O=c1[nH]n(Cc2ccccc2F)c2ccccc12 | – | 0.25 | 0.46 | 30 | 0.17 | inhibition [6]: -3%; inhibition (INH) [8]: 32% |
| O=[N+]([O-])c1ccc2c(c1)CC([O-])=N[N+]21CCCCC1 | – | 0.86 | – | > 100 | 0.89 | Ratio [7]: 0.81 |
| O=C(NCc1cc([N+](=O)[O-])ccc1N1CCc2ccccc2C1)NCc1cc([N+](=O)[O-])ccc1N1CCc2ccccc2C1 | 0.85 | 0.81 | 0.82 | 10 | – | – |
| COc1nn(Cc2ccccc2-c2ccccc2Cn2nc(OC)c3cc([N+](=O)[O-])ccc32)c2ccc([N+](=O)[O-])cc12 | 0.84 | 0.69 | 0.87 | 10 | – | – |
| O=c1c2cc([N+](=O)[O-])ccc2[nH]n1Cc1ccccn1 | – | 0.94 | – | > 100 | 0.62 | Ratio [7]: 0.66 |
| O=c1[nH]n(Cc2ccccc2F)c2ccc([N+](=O)[O-])cc12 | 0.91 | 0.3 | 0.84 | 10 | – | – |
| CCOCc1ccccc1CCN1CC(=O)Nc2cc([N+](=O)[O-])ccc21 | 0.59 | 0.48 | 0.62 | 10 | – | – |
| COc1ccc(Cn2[nH]c(=O)c3cc([N+](=O)[O-])ccc32)cc1 | 0.87 | 0.8 | 0.87 | 10 | – | – |
| O=c1[nH]n(Cc2cccc(Cn3[nH]c(=O)c4cc([N+](=O)[O-])ccc43)c2)c2ccc([N+](=O)[O-])cc12 | 0.87 | 0.64 | 0.8 | 10 | – | – |
| CN(C)CCCOc1nn(Cc2ccccc2F)c2ccc([N+](=O)[O-])cc12 | – | 0.89 | 0.74 | 30 | 0.97 | – |
| O=c1[nH]n(Cc2ccccn2)c2ccc([N+](=O)[O-])cc12 | – | 0.83 | – | > 100 | 0.74 | Ratio [7]: 0.59 |
| Cn1c(=O)c2cc([N+](=O)[O-])ccc2n1Cc1ccccc1 | – | 0.46 | 0.6 | 30 | 0.26 | inhibition [6]: 56%; Activity [13]: 58.4%; Activity [14]: 32.8%; Activity [15]: 43.9%; inhibition (INH) [8]: 97% |
| O=c1[nH]n(Cc2ccccc2Cl)c2ccc([N+](=O)[O-])cc12 | – | 0.22 | 0.78 | 30 | 0.26 | – |
| O=C(NN1Cc2ccccc2C1)c1cc([N+](=O)[O-])ccc1Cl | – | 0.93 | – | > 100 | 0.93 | Ratio [7]: 0.7 |
| COc1nn(Cc2ccccc2F)c2ccc([N+](=O)[O-])cc12 | – | 0.92 | 0.86 | 30 | 0.87 | – |
| O=c1c2cc([N+](=O)[O-])ccc2n(Cc2ccccc2)n1Cc1ccccc1 | 0.58 | 0.35 | 0.65 | 10 | – | Activity [10]: 64%; inhibition [6]: 36%; inhibition (INH) [8]: 80%; Activity [11]: 9.77%; Activity [12]: 57.87% |
